Experimental data: ChEMBL document CHEMBL3297679, “Studies on molecular properties prediction, antitubercular and antimicrobial activities of novel quinoline based pyrimidine motifs” (Bioorg Med Chem Lett, 2014)
In brackets after ≈: the same amount, converted by molar mass.

What was measured:
Candida albicans = experiment: Antifungal activity against Candida albicans MTCC 227 by conventional broth microdilution method; type: functional
Staphylococcus aureus [1] = experiment: Ratio of ciprofloxacin MIC to compound MIC for Staphylococcus aureus MTCC 96; type: functional
Staphylococcus aureus [2] = experiment: Antibacterial activity against Staphylococcus aureus MTCC 96 by conventional broth microdilution method; type: functional
Aspergillus clavatus = experiment: Antifungal activity against Aspergillus clavatus MTCC 1323 by conventional broth microdilution method; type: functional
HeLa = experiment: Cytotoxicity against human HeLa cells after 24 hrs incubation by MTT assay; type: functional, cell-based
In short: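 HeLa cells (1.0 × 10⁴) were exposed to a range of test compound concentrations for 24 h at 37 °C under 5% CO₂. MTT was then added, the supernatant was discarded, and the formazan was dissolved in DMSO. Absorbance was read at 540 nm, and IC₅₀ was reported in µM.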

Aspergillus niger = experiment: Antifungal activity against Aspergillus niger MTCC 282 by conventional broth microdilution method; type: functional
[3] = tested on: Mycobacterium tuberculosis; experiment: Antimycobacterial activity against Mycobacterium tuberculosis H37Rv by Lowenstein-Jensen slope method; type: functional; details: for MIC: Mycobacterium tuberculosis, H37Rv
Streptococcus pyogenes [4] = experiment: Antibacterial activity against Streptococcus pyogenes MTCC 442 by conventional broth microdilution method; type: functional
Pseudomonas aeruginosa [5] = experiment: Ratio of ciprofloxacin MIC to compound MIC for Pseudomonas aeruginosa MTCC 1688; type: functional
Escherichia coli = experiment: Antibacterial activity against Escherichia coli MTCC 443 by conventional broth microdilution method; type: functional
Streptococcus pyogenes [6] = experiment: Ratio of ciprofloxacin MIC to compound MIC for Streptococcus pyogenes MTCC 442; type: functional
Pseudomonas aeruginosa [7] = experiment: Antibacterial activity against Pseudomonas aeruginosa MTCC 1688 by conventional broth microdilution method; type: functional

## N#CCCSC1=NC(c2ccc(O)cc2)=CC(c2cc3cc(Cl)ccc3nc2Cl)N1 (configuration not stated)
Candida albicans
  MIC: 250 µg/mL (≈ 549 µM)
Staphylococcus aureus [1]
  Ratio: 4
Staphylococcus aureus [2]
  MIC: 25 µg/mL (≈ 54.9 µM)
Aspergillus clavatus
  MIC: 25 µg/mL (≈ 54.9 µM)
HeLa
  IC50: > 100 µM
Aspergillus niger
  MIC: 25 µg/mL (≈ 54.9 µM)
[3]
  inhibition (INH): 99%
  MIC: 3.12 µg/mL (≈ 6.85 µM)
Streptococcus pyogenes [4]
  MIC: 12.5 µg/mL (≈ 27.5 µM)
Pseudomonas aeruginosa [5]
  Ratio: 2
Escherichia coli
  MIC: 50 µg/mL (≈ 110 µM)
Streptococcus pyogenes [6]
  Ratio: 4
Pseudomonas aeruginosa [7]
  MIC: 25 µg/mL (≈ 54.9 µM)

## COc1cccc(C2=CC(c3cc4cc(Cl)ccc4nc3Cl)NC(SCCC#N)=N2)c1 (configuration not stated)
Candida albicans
  MIC: 500 µg/mL (≈ 1070 µM)
Staphylococcus aureus [2]
  MIC: 50 µg/mL (≈ 107 µM)
Aspergillus clavatus
  MIC: 100 µg/mL (≈ 213 µM)
Aspergillus niger
  MIC: 500 µg/mL (≈ 1070 µM)
[3]
  inhibition (INH): 97%
  MIC: 12.5 µg/mL (≈ 26.6 µM)
Streptococcus pyogenes [4]
  MIC: 100 µg/mL (≈ 213 µM)
Escherichia coli
  MIC: 100 µg/mL (≈ 213 µM)
Pseudomonas aeruginosa [7]
  MIC: 250 µg/mL (≈ 533 µM)

## COc1ccc(C2=CC(c3cc4cc(Cl)ccc4nc3Cl)NC(SCCC#N)=N2)cc1 (configuration not stated)
Candida albicans
  MIC: 1000 µg/mL (≈ 2130 µM)
Staphylococcus aureus [1]
  Ratio: 4
Staphylococcus aureus [2]
  MIC: 12.5 µg/mL (≈ 26.6 µM)
Aspergillus clavatus
  MIC: 250 µg/mL (≈ 533 µM)
HeLa
  IC50: > 100 µM
Aspergillus niger
  MIC: 250 µg/mL (≈ 533 µM)
[3]
  inhibition (INH): 99%
  MIC: 0.2 µg/mL (≈ 0.426 µM)
Streptococcus pyogenes [4]
  MIC: 25 µg/mL (≈ 53.3 µM)
Escherichia coli
  MIC: 25 µg/mL (≈ 53.3 µM)
Streptococcus pyogenes [6]
  Ratio: 4
Pseudomonas aeruginosa [7]
  MIC: 25 µg/mL (≈ 53.3 µM)

## N#CCCSC1=NC(c2cccc(Br)c2)=CC(c2cc3cc(Cl)ccc3nc2Cl)N1 (configuration not stated)
Candida albicans
  MIC: > 1000 µg/mL
Staphylococcus aureus [2]
  MIC: 500 µg/mL (≈ 965 µM)
Aspergillus clavatus
  MIC: 1000 µg/mL (≈ 1930 µM)
Aspergillus niger
  MIC: 500 µg/mL (≈ 965 µM)
[3]
  inhibition (INH): 66%
Streptococcus pyogenes [4]
  MIC: 1000 µg/mL (≈ 1930 µM)
Escherichia coli
  MIC: > 1000 µg/mL
Pseudomonas aeruginosa [7]
  MIC: 1000 µg/mL (≈ 1930 µM)

## N#CCCSC1=NC(c2ccc(Br)cc2)=CC(c2cc3cc(Cl)ccc3nc2Cl)N1 (configuration not stated)
Candida albicans
  MIC: 500 µg/mL (≈ 965 µM)
Staphylococcus aureus [2]
  MIC: 250 µg/mL (≈ 482 µM)
Aspergillus clavatus
  MIC: 500 µg/mL (≈ 965 µM)
Aspergillus niger
  MIC: 1000 µg/mL (≈ 1930 µM)
[3]
  inhibition (INH): 58%
Streptococcus pyogenes [4]
  MIC: 500 µg/mL (≈ 965 µM)
Escherichia coli
  MIC: 1000 µg/mL (≈ 1930 µM)
Pseudomonas aeruginosa [7]
  MIC: 500 µg/mL (≈ 965 µM)

## N#CCCSC1=NC(c2ccccc2)=CC(c2cc3cc(Cl)ccc3nc2Cl)N1 (configuration not stated)
Candida albicans
  MIC: 1000 µg/mL (≈ 2280 µM)
Staphylococcus aureus [2]
  MIC: 100 µg/mL (≈ 228 µM)
Aspergillus clavatus
  MIC: 500 µg/mL (≈ 1140 µM)
Aspergillus niger
  MIC: 1000 µg/mL (≈ 2280 µM)
[3]
  inhibition (INH): 62%
Streptococcus pyogenes [4]
  MIC: 250 µg/mL (≈ 569 µM)
Escherichia coli
  MIC: 500 µg/mL (≈ 1140 µM)
Pseudomonas aeruginosa [7]
  MIC: 250 µg/mL (≈ 569 µM)

## N#CCCSC1=NC(c2cccc(Cl)c2)=CC(c2cc3cc(Cl)ccc3nc2Cl)N1 (configuration not stated)
Candida albicans
  MIC: > 1000 µg/mL
Staphylococcus aureus [2]
  MIC: 250 µg/mL (≈ 528 µM)
Aspergillus clavatus
  MIC: 1000 µg/mL (≈ 2110 µM)
Aspergillus niger
  MIC: 500 µg/mL (≈ 1060 µM)
[3]
  inhibition (INH): 62%
Streptococcus pyogenes [4]
  MIC: 500 µg/mL (≈ 1060 µM)
Escherichia coli
  MIC: 1000 µg/mL (≈ 2110 µM)
Pseudomonas aeruginosa [7]
  MIC: 500 µg/mL (≈ 1060 µM)

## N#CCCSC1=NC(c2ccc(Cl)cc2)=CC(c2cc3cc(Cl)ccc3nc2Cl)N1 (configuration not stated)
Candida albicans
  MIC: > 1000 µg/mL
Staphylococcus aureus [2]
  MIC: 250 µg/mL (≈ 528 µM)
Aspergillus clavatus
  MIC: 1000 µg/mL (≈ 2110 µM)
Aspergillus niger
  MIC: 500 µg/mL (≈ 1060 µM)
[3]
  inhibition (INH): 42%
Streptococcus pyogenes [4]
  MIC: 500 µg/mL (≈ 1060 µM)
Escherichia coli
  MIC: 1000 µg/mL (≈ 2110 µM)
Pseudomonas aeruginosa [7]
  MIC: 500 µg/mL (≈ 1060 µM)

## N#CCCSC1=NC(c2cccc(F)c2)=CC(c2cc3cc(Cl)ccc3nc2Cl)N1 (configuration not stated)
Candida albicans
  MIC: 1000 µg/mL (≈ 2190 µM)
Staphylococcus aureus [2]
  MIC: 125 µg/mL (≈ 273 µM)
Aspergillus clavatus
  MIC: 500 µg/mL (≈ 1090 µM)
Aspergillus niger
  MIC: > 1000 µg/mL
[3]
  inhibition (INH): 41%
Streptococcus pyogenes [4]
  MIC: 250 µg/mL (≈ 547 µM)
Escherichia coli
  MIC: 500 µg/mL (≈ 1090 µM)
Pseudomonas aeruginosa [7]
  MIC: 500 µg/mL (≈ 1090 µM)

## N#CCCSC1=NC(c2ccc(F)cc2)=CC(c2cc3cc(Cl)ccc3nc2Cl)N1 (configuration not stated)
Candida albicans
  MIC: 1000 µg/mL (≈ 2190 µM)
Staphylococcus aureus [2]
  MIC: 500 µg/mL (≈ 1090 µM)
Aspergillus clavatus
  MIC: 500 µg/mL (≈ 1090 µM)
Aspergillus niger
  MIC: 1000 µg/mL (≈ 2190 µM)
[3]
  inhibition (INH): 69%
Streptococcus pyogenes [4]
  MIC: 500 µg/mL (≈ 1090 µM)
Escherichia coli
  MIC: 1000 µg/mL (≈ 2190 µM)
Pseudomonas aeruginosa [7]
  MIC: > 1000 µg/mL

## Cc1cccc(C2=CC(c3cc4cc(Cl)ccc4nc3Cl)NC(SCCC#N)=N2)c1 (configuration not stated)
Candida albicans
  MIC: 1000 µg/mL (≈ 2210 µM)
Staphylococcus aureus [2]
  MIC: 100 µg/mL (≈ 221 µM)
Aspergillus clavatus
  MIC: 500 µg/mL (≈ 1100 µM)
Aspergillus niger
  MIC: 500 µg/mL (≈ 1100 µM)
[3]
  inhibition (INH): 81%
Streptococcus pyogenes [4]
  MIC: 100 µg/mL (≈ 221 µM)
Escherichia coli
  MIC: 250 µg/mL (≈ 551 µM)
Pseudomonas aeruginosa [7]
  MIC: 100 µg/mL (≈ 221 µM)

## Cc1ccc(C2=CC(c3cc4cc(Cl)ccc4nc3Cl)NC(SCCC#N)=N2)cc1 (configuration not stated)
Candida albicans
  MIC: 500 µg/mL (≈ 1100 µM)
Staphylococcus aureus [1]
  Ratio: 2
Staphylococcus aureus [2]
  MIC: 25 µg/mL (≈ 55.1 µM)
Aspergillus clavatus
  MIC: 250 µg/mL (≈ 551 µM)
HeLa
  IC50: 94.2 µM
Aspergillus niger
  MIC: 500 µg/mL (≈ 1100 µM)
[3]
  inhibition (INH): 98%
  MIC: 3.12 µg/mL (≈ 6.88 µM)
Streptococcus pyogenes [4]
  MIC: 25 µg/mL (≈ 55.1 µM)
Escherichia coli
  MIC: 50 µg/mL (≈ 110 µM)
Streptococcus pyogenes [6]
  Ratio: 2
Pseudomonas aeruginosa [7]
  MIC: 50 µg/mL (≈ 110 µM)

## N#CCCSC1=NC(c2cccc([N+](=O)[O-])c2)=CC(c2cc3cc(Cl)ccc3nc2Cl)N1 (configuration not stated)
Candida albicans
  MIC: > 1000 µg/mL
Staphylococcus aureus [2]
  MIC: 500 µg/mL (≈ 1030 µM)
Aspergillus clavatus
  MIC: > 1000 µg/mL
Aspergillus niger
  MIC: 500 µg/mL (≈ 1030 µM)
[3]
  inhibition (INH): 38%
Streptococcus pyogenes [4]
  MIC: 1000 µg/mL (≈ 2060 µM)
Escherichia coli
  MIC: > 1000 µg/mL
Pseudomonas aeruginosa [7]
  MIC: 1000 µg/mL (≈ 2060 µM)

## N#CCCSC1=NC(c2ccc([N+](=O)[O-])cc2)=CC(c2cc3cc(Cl)ccc3nc2Cl)N1 (configuration not stated)
Candida albicans
  MIC: > 1000 µg/mL
Staphylococcus aureus [2]
  MIC: 1000 µg/mL (≈ 2060 µM)
Aspergillus clavatus
  MIC: 1000 µg/mL (≈ 2060 µM)
Aspergillus niger
  MIC: > 1000 µg/mL
[3]
  inhibition (INH): 56%
Streptococcus pyogenes [4]
  MIC: 500 µg/mL (≈ 1030 µM)
Escherichia coli
  MIC: 500 µg/mL (≈ 1030 µM)
Pseudomonas aeruginosa [7]
  MIC: 1000 µg/mL (≈ 2060 µM)

## N#CCCSC1=NC(c2cccc(O)c2)=CC(c2cc3cc(Cl)ccc3nc2Cl)N1 (configuration not stated)
Candida albicans
  MIC: 500 µg/mL (≈ 1100 µM)
Staphylococcus aureus [2]
  MIC: 100 µg/mL (≈ 220 µM)
Aspergillus clavatus
  MIC: 250 µg/mL (≈ 549 µM)
Aspergillus niger
  MIC: 250 µg/mL (≈ 549 µM)
[3]
  inhibition (INH): 98%
  MIC: 100 µg/mL (≈ 220 µM)
Streptococcus pyogenes [4]
  MIC: 100 µg/mL (≈ 220 µM)
Escherichia coli
  MIC: 125 µg/mL (≈ 275 µM)
Pseudomonas aeruginosa [7]
  MIC: 250 µg/mL (≈ 549 µM)

## O=C(O)c1cn(C2CC2)c2cc(N3CCNCC3)c(F)cc2c1=O [CIPROFLOXACIN]
Staphylococcus aureus [2]
  MIC: 50 µg/mL (≈ 151 µM)
Streptococcus pyogenes [4]
  MIC: 50 µg/mL (≈ 151 µM)
Escherichia coli
  MIC: 25 µg/mL (≈ 75.4 µM)

## COC1=CC(=O)C[C@@H](C)[C@]12Oc1c(Cl)c(OC)cc(OC)c1C2=O [GRISEOFULVIN]
Candida albicans
  MIC: 500 µg/mL (≈ 1420 µM)
Aspergillus clavatus
  MIC: 100 µg/mL (≈ 283 µM)
Aspergillus niger
  MIC: 100 µg/mL (≈ 283 µM)

## NNC(=O)c1ccncc1 [ISONIAZID]
[3]
  MIC: 0.2 µg/mL (≈ 1.46 µM)
